Measured values reported in ChEMBL document CHEMBL1124049, “Synthesis and biological characterization of pyridohomotropanes. Structure-activity relationships of conformationally restricted nicotinoids” (J Med Chem, 1988).

Experiments:
[1] = biological target: T1, Acetylcholine receptor (Torpedo californica, UniProt P02710+P02712+P02714+P02718); test: inhibition of (-)-[3H]nicotine binding to torpedo electroplax membranes
Procedure, shortened: (§1)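 Membranes from whole rat brain or Torpedo electric organ, homogenized in 30 volumes 0.05 M NaH2PO4 pH 7.0 and spun at 50000g for 30 min. Each tube held 2 mg brain protein or 1 mg electric organ protein, 1 × 10⁻⁹ M radioligand (final), and varied agent concentrations in 0.05 M NaPO4 pH 7.0.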

[2] = biological target: T1, Acetylcholine receptor; test: Inhibition of [3H]MCC binding to torpedo electroplax membranes; procedure, shortened: as §1
[3] = species on record: Rattus norvegicus; test: Effective dose required to produce prostration after injection into rat's fourth ventricle; type: functional
Procedure, shortened: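 Rats given various doses into the fourth ventricle through chronically implanted cannulae, in 1 μL. Prostration of the limbs was scored, from hind-limb prostration with forelimb weakness up to prostration of all four limbs.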

[4] = biological target: Neuronal acetylcholine receptor; test: Inhibition of [3H]MCC binding to rat brain membranes; type: cell membranes, Membrane; procedure, shortened: as §1
[5] = biological target: Neuronal acetylcholine receptor; test: Inhibition of (-)-[3H]nicotine binding to rat brain membranes; type: cell membranes, Membrane; procedure, shortened: as §1
[6] = species on record: Rattus norvegicus; test: Potency for prostration assay, relative to PHT; type: functional

T1 sequence (P02710 whole entry): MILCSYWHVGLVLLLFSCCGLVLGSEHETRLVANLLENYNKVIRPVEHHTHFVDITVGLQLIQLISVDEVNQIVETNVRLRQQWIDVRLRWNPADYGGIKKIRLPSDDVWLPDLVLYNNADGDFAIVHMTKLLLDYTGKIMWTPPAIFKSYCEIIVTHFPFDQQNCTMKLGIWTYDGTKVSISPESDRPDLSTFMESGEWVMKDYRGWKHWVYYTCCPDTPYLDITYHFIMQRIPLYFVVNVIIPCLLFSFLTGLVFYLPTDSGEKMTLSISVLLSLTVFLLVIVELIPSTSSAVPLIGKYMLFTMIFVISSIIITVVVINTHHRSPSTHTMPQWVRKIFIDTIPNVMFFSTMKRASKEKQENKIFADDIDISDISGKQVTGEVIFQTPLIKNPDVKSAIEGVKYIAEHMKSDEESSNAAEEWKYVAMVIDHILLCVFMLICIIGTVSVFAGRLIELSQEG
T1 sequence (P02712 whole entry): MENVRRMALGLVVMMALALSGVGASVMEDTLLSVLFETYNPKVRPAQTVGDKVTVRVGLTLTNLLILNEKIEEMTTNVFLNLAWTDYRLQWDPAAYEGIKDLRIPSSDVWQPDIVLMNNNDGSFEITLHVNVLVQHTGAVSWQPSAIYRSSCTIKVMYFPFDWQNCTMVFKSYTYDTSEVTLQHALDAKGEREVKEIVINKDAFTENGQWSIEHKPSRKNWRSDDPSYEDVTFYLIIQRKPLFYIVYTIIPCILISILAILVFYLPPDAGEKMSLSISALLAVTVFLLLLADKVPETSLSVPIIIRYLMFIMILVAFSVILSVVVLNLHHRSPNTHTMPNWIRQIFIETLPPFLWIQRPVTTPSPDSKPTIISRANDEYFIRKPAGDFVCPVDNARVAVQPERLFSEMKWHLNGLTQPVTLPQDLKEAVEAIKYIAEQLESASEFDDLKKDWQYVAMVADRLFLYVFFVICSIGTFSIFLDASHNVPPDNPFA
T1 sequence (P02718 whole entry): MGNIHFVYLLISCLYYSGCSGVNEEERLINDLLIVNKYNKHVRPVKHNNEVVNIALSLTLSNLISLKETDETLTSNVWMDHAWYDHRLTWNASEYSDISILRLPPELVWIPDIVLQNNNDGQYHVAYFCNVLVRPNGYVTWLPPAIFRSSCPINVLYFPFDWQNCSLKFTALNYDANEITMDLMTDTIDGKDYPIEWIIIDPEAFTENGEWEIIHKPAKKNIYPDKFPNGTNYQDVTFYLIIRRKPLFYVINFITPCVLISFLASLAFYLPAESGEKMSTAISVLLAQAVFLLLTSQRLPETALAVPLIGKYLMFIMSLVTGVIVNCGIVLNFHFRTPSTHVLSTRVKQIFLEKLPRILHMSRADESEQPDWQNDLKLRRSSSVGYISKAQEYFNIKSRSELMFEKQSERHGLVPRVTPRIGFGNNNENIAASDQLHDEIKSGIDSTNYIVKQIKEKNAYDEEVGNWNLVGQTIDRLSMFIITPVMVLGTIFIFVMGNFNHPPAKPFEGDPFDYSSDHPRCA
T1 sequence (P02714 whole entry): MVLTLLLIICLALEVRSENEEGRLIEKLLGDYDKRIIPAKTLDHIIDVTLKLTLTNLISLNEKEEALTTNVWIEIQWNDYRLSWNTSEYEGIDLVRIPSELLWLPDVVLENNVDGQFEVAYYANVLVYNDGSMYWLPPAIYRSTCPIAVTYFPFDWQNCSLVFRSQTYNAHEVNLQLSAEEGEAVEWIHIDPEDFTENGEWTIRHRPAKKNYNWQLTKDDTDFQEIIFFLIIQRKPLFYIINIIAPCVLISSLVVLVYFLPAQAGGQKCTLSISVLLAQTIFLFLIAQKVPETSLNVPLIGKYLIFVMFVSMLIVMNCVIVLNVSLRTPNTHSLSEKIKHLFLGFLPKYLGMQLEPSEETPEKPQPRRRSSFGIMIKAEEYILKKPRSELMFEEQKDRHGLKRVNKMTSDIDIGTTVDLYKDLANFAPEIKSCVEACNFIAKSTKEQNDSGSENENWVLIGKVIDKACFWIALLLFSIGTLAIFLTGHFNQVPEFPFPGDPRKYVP

| Compound | IC50 [1] | IC50 [2] | ED50 [3] | IC50 [4] | IC50 [5] | Relative potency [6] |
| --- | --- | --- | --- | --- | --- | --- |
| CN1CCC[C@H]1c1cccnc1 [NICOTINE] | 4 nM | 1 nM | 10 nmol | – | – | – |
| CN1C2CCc3ccncc3C1CC2 (centres undefined) | 800 nM | 2000 nM | 500 nmol | 3000 nM | 1000 nM | 0.02 |
| Cc1nccc2c1C1CCC(CC2)N1 (centres undefined) | 300 nM | 300 nM | 500 nmol | 700 nM | 900 nM | 0.02 |
| c1cc2c(cn1)C1CCC(CC2)N1 (centres undefined) | 1 nM | 0.1 nM | 10 nmol | 10 nM | 5 nM | 1 |
| c1cncc([C@@H]2CCCN2)c1 [NORNICOTINE] | 100 nM | 300 nM | 75 nmol | – | – | – |
